RGS4 pot = potentiators or activators of RGS4. B-score at 10 µM. HEK293 M3R/inducible RGS4, carbachol calcium flux Fluo4; hits give low values. 310,000 compounds, 0.92% hits;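 active means B-score of the integrated calcium signal more than 4 SD below the library mean, with starting fluorescence not abnormally high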;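 further: negative B-score means reduced calcium response which marks RGS4 activation or potentiation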
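Assay system: Inducible-RGS4 HEK293 cells carrying M3 receptor | Schedule: Compound preincubation 20 min at room temperature before agonist | Signal: Kinetic calcium fluorescence imaging with Fluo4-AM dye, 2 µM | Read-out basis: B score from integrated fluorescence ratio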
RGS4 block = human RGS4 inhibition; P49798; HEK293 M3R/RGS4 inducible, Fluo-4 calcium flux; hits give high values; triggered by carbachol at its EC20; B-score at 10 µM; 310,000 compounds, 0.45% hits;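 active means B-score, a plate-corrected calcium signal, over three deviations above library mean, with baseline fluorescence within five deviations of library mean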;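 further: RGS4 expression induced by doxycycline in cells with stable M3 receptor; B-score is computed from the integrated fluorescence ratio over baseline after carbachol; higher B-score means a larger calcium signal and so more RGS4 inhibition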
Target sequence (P49798 whole entry, looked up): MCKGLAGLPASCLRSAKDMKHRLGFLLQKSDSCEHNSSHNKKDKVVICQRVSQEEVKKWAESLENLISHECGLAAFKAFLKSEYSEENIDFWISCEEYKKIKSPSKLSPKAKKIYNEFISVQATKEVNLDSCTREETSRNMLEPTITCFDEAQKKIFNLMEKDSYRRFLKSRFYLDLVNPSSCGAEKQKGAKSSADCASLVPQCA
MrgX1 allo act = human MrgX1 positive allosteric modulation, primary screen. MrgX1-HEK293, Fluo-4 calcium flux, FDSS; hits give high values. B-score at 10 µM. 310,000 compounds, 0.63% hits. AID 588675;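 active means plate-corrected calcium response at least 3 library SD above typical, normal starting fluorescence, not activating the receptor alone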;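 further: compound read alongside a low EC10 to EC30 dose of BAM8-22 agonist; peak minus trough fluorescence over baseline measured at the second addition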
Target sequence (Q96LB2 whole entry, looked up): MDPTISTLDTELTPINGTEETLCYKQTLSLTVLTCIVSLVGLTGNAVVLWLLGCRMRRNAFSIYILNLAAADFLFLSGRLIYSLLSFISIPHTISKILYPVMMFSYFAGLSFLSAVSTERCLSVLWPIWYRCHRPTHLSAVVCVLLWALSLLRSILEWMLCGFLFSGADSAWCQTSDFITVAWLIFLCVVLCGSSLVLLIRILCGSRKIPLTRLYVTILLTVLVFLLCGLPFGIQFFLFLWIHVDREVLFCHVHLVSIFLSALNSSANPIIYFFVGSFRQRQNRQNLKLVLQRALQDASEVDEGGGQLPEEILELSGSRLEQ
MrgX1 ag = agonists of human MrgX1 receptor. Q96LB2. AID 588627. B-score at 10 µM. MrgX1-HEK293 cells, Fluo-4 calcium fluorescence, agonist mode; hits give high values. 310,000 compounds, 0.44% hits;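 active means calcium response B-score plate-corrected fluorescence ratio at least 3 library SD, with starting fluorescence B-score inside 5 SD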
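Test system: HEK293 cells stably expressing human MrgX1 receptor; Input: fifteen thousand cells per well; Dosing: compound delivered in addition one of three; Schedule: overnight seeding, then 1 h dark dye loading; Technique: Fluo-4 NW calcium fluorescence; Measure: B-scored fluorescence response ratio; Controls: positive and negative controls per plate.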
MrgX1 antag = blocks BAM8-22 activation of human MrgX1 receptor | Q96LB2 | 310,000 compounds, 1.3% hits | B-score at 10 µM | MRGX1-HEK293 calcium flux, Fluo-4, BAM8-22 antagonism; hits give low values;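 active means calcium-response B-score plate-corrected more than 3 library SD below zero, starting fluorescence within 5 deviations, no agonist response on first addition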;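 further: peak minus trough fluorescence over baseline after final BAM8-22 challenge near maximal dose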
Hits are given with their value; - = inactive; . = no result given. Compounds with a hit are over-represented: about 3.5% of the library has one in this group of screens.

SMILES	RGS4 pot	RGS4 block	MrgX1 allo act	MrgX1 ag	MrgX1 antag
CCSc1nnc(NC(=O)COc2ccccc2)s1	-	-	-	-	-
COC(=O)c1c(C)c(OC(=O)c2c(C)cc(O)c(C=O)c2O)cc(C)c1O	-	-	-	-	-
Cc1ccc(C(=O)Nc2nc3ccc(S(C)(=O)=O)cc3s2)o1	-	-	-	-	-
Cc1ccc(OC(=O)C2c3ccccc3Oc3ccccc32)cc1C	-7.8	-	-	-	-
O=C(COc1ccccc1)N1CCN=C1SCc1cccnc1	-	-	-	-	-
CCN(CC)CCCn1c(=S)[nH]c2cc(OC)c(OC)cc2c1=O	-	-	-	-	-
COc1cccc2c1cc1c(=O)n(CC(=O)NCc3ccccn3)nc(C)n12	-	-	-	-	-
Cc1[nH]n(-c2ccccc2)c(=O)c1C(C[N+](=O)[O-])c1ccccc1Cl (stereo not given)	-	-	-	46	-
COc1ccc(-c2noc(CN(C(=O)c3ccc4c(c3)OCO4)C(C)C)n2)cc1	-	-	-	-	-
NC(=O)CC(NC(=O)c1ccccc1)c1ccc(NCCc2ccc(Cl)cc2)c([N+](=O)[O-])c1 (stereo not given)	-	-	-	-	-
Cc1cc(=O)[nH]c(N/N=C/c2ccc(C)o2)n1	-	-	-	-	-6.6
O=C1CC(c2ccc(Cl)c([N+](=O)[O-])c2)c2ccc3ccccc3c2N1 (stereo not given)	-	-	-	-	-7.55
Cc1nc(C)n(C(C)CNS(=O)(=O)c2ccc(C)c(C)c2)n1 (stereo not given)	-	-	-	-	-
COc1ccc(Cl)cc1NC(=O)CN(C)C(=O)c1ccc(COc2ccccc2)cc1	-	-	-	-	-
Cc1ccc2c(c1)N(C)/C(=C/c1cccc[n+]1C)S2	-7.3	-	-	-	-7.2
Cc1ccc(NC(=O)/C(C#N)=C/c2ccc(C)s2)c(C)c1	-	-	-	-	-4.7
Cc1ccc(S(=O)(=O)CCC(=O)c2cccc([N+](=O)[O-])c2)cc1	-	-	-	33	-
Cc1ccc(CNC(=S)NC2CCCCC2)cc1	-	-	-	-	-
CCCn1c(C(C)NS(=O)(=O)c2ccccc2)n[nH]c1=S (stereo not given)	-	-	-	-	-
NC(=O)c1ccc[n+]([C@H]2O[C@@H](COP(=O)([O-])OP(=O)(O)OC[C@H]3O[C@@H](n4cnc5c(N)ncnc54)[C@H](O)[C@@H]3O)[C@H](O)[C@@H]2O)c1	.	.	-	34	-
O=C(NC(=S)Nc1ccccc1N1CCCCC1)c1ccc(F)cc1Cl	-7	-	-	-	-
Cn1c(SCCC#N)nnc1-c1ccc(F)cc1	-	-	-	-	-
CCC(C)NC(=O)c1ccc(-n2c(=S)[nH]c3ccccc3c2=O)cc1 (stereo not given)	-	-	-	-	-
O=C(Oc1ccc(/C=N/O)cc1)c1ccccc1Cl	-	-	16	-	-
C(=C\c1ccc2ccccc2n1)/c1ccccc1	-	-	-	-	-
SMILES	RGS4 pot	RGS4 block	MrgX1 allo act	MrgX1 ag	MrgX1 antag
CCn1cc(C(=O)O)c(=O)c2cc(F)c(N/N=C/c3ccccc3[N+](=O)[O-])cc21	-9.4	-	-	-	-
O=C(Cn1c(-c2ccccc2)c[n+]2ccsc12)c1ccc(Br)cc1	-8.13	-	-	-	-
CCOC(=O)N1CCC(NC(=O)c2cc3c(=O)[nH]c4ccccc4c3n2C)CC1	-	-	-	-	-
Cc1ccc(C(=O)Nc2nnc(S(=O)(=O)N3CCC(C)CC3)s2)cc1	-	-	-	-	-6.4
CC(OC(=O)CNC(=O)c1ccc(Cl)cc1)C(=O)NC1CCCCC1C (stereo not given)	-	-	-	-	-
O=c1[nH]c(S)c(/C=C2\C=Nc3ccccc32)s1	-	-	-	-	-5.4
O=C(Nc1cccc(-c2csc(-c3ccccc3)n2)c1)c1cccs1	-7.1	-	-	-	-
COc1ccc(NS(=O)(=O)c2cccs2)cc1S(=O)(=O)N1CCOCC1	-	-	-	-	-
O=C(N/N=C/c1ccc(N2CCOCC2)cc1)c1cccs1	-	-	-	-	-
O=C1C2CCCN2C(c2cccc(Br)c2)N1c1ccc(F)cc1 (stereo not given)	-	-	-	-	-
C#CCN1C(=O)S/C(=C/C=C/c2ccc(N(C)C)cc2)C1=O	.	.	-	-	-5.3
CCN(CC)CCNC(=O)c1cc([N+](=O)[O-])c(N(C)C)cc1OC	-	-	-	-	-
c1ccc2c(c1)C(=NCC1CCCO1)NC2=NCC1CCCO1 (stereo not given)	-	-	-	-	-
O=[N+]([O-])c1ccc(NC(=S)NCc2ccc(F)cc2)cc1	-	-	-	27	-
Cc1ccc(CCNC(=O)C2CCCN(S(=O)(=O)N3CC(C)CC(C)C3)C2)cc1 (stereo not given)	-	-	-	-	-
COc1ccc(C(=O)NC(=S)NNC(=O)c2ccc(NC(=O)C(C)C)cc2)cc1	-	-	-	-	-5.8
CCN(CC)S(=O)(=O)c1ccc(C2=NOC3(C2)N(C)c2ccccc2C3(C)C)cc1 (stereo not given)	-8.4	-	-	-	-
CCN1CCN(C(=O)c2cc(COc3ccc(C(C)=O)cc3OC)on2)CC1	-	-	-	-	-
CCc1ccc(CN(Cc2cccnc2)C(=O)/C=C/c2ccc(OC)cc2)cc1	-	-	-	-	-
CC(C)C(c1nnnn1Cc1ccc(F)cc1)N1CCN(Cc2ccc3c(c2)OCO3)CC1 (stereo not given)	-7.2	-	-	-	-
O=C(NN1C(=O)/C(=C/C=C/c2ccco2)SC1=S)c1ccccc1O	-	-	-	-	-4.6
O=C(CCCCCCCCC(=O)N/N=C/c1ccco1)N/N=C/c1ccco1	-	-	-	-	-5.7
COc1ccc(CNCCc2ccc(Cl)cc2)cc1OCc1ccccc1	-	-	-	-	-5.85
O=C1CC(=Nc2ccccc2)NN1c1ccccc1	-	-	7.4	-	-
O=C(CNc1cccc(S(=O)(=O)N2CCOCC2)c1)Nc1cccc(Br)c1	-	-	-	-	-
SMILES	RGS4 pot	RGS4 block	MrgX1 allo act	MrgX1 ag	MrgX1 antag
O=C(Nc1cccc([N+](=O)[O-])c1)C1CCN(C(=O)Cc2ccccc2)CC1	-	-	-	-	-
Cc1ccc(C)c(NC(=O)/C(C#N)=C/c2ccc(Sc3nncn3C)c([N+](=O)[O-])c2)c1	-	6.21	-	-	-
CCS(=O)(=O)N1Cc2ccccc2CC1C(=O)N(C)CC(=O)Nc1ccc(F)c(F)c1F (stereo not given)	-	-	-	-	-
CN1c2ccccc2Oc2nnc(Cl)cc21	-	-	-	-	-
CCCCOc1ccc(/C=C2/Sc3ccccc3C2=O)cc1	-	-	-	-	-
CCn1c(C)nc2cc(C(=O)NNC(=S)NC(=O)c3ccccc3)ccc21	-	-	7.4	-	-
COc1ccccc1-c1c(C)oc2cc(OC(=O)c3ccco3)ccc2c1=O	-	-	-	-	-
CCCCN(CCCC)C(=O)C1CC=CCC1C(=O)O (stereo not given)	-	-	-	-	-5.9

Source: PubChem BioAssay (Johns Hopkins Ion Channel Center)
